RAM inhibit: yeast RAM network inhibition | S. cerevisiae dse1pr::URA3 reporter, 5-FOA growth OD615, 2 d; analog-sensitive cbk1-as2 kinase mutant strain | inhibition, % at 50 µM | 190,000 tested, 1.8% active | AID 868;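 active = inhibition above a set limit, 3 SD over mean compound inhibition, cut at about 8.4% in these data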;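 also: 0% = DMSO-only wells with no growth and 100% = 10 µM 1-NA-PP1 full growth; inhibition rescues growth on 5-FOA so higher OD means more RAM inhibition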
Yeast life ext: extends the lifespan of yeast | S. cerevisiae growth with nicotinamide, OD615; deaD strain in restrictive glucose medium | inhibition of the nicotinamide effect, % at 10 µM | 130,000 tested, 0.68% active;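 active = inhibition above a set limit, placed 3 SD over the median of all compounds, cut at about 26% in these data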;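 also: 0% = nicotinamide-treated wells and 100% = cells grown without nicotinamide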
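Test system: DeaD-strain S. cerevisiae / Buffer or medium: restrictive glucose medium / Also added: nicotinamide 1.5 mM / Doses: one concentration, 10 µM, DMSO 0.25% / Schedule: 48 h at 30 °C / Signal: OD615 measurement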
sdo1 growth: restores growth of sdo1-depleted yeast; S. cerevisiae sdo1-depleted JHY4D growth rescue, OD600 30 h; stronger effect = higher value; pdr5 snq2 efflux-pump mutant strain; z-score at 10 µM; 140,000 tested, 0.21% active; AID 817;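 active = z-score above 3 at both the 24 hr and the 30 hr optical density reads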;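 also: z-score against mean and SD of all compound wells on the same plate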
Yeast growth inh: chemicals that inhibit yeast BB579 growth in restrictive medium (lifespan-shortening candidates). inhibition, % at 10 µM. S. cerevisiae BB579 growth, OD615, 48 h. 140,000 tested, 0.51% active;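 active = inhibition above a set limit, 3 SD over the mean compound inhibition, cut at about 44% in these data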
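Material: Saccharomyces cerevisiae DeaD strain BB579, replicative lifespan model yeast; buffer or medium: CSMM-D restrictive synthetic medium containing dextrose (glucose); compound: 10 µM single dose, DMSO 0.25%; timing: 48 h compound exposure at 30 °C after 4 h preincubation; signal: turbidity as optical density at 615 nm; benchmarks: positive control amphotericin B 10 µg/mL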
* hit, by the source's call; . = no result shown. Rows were chosen to be rich in hits. Some 2.7% of all compounds tested hit in one or more screens of this group.

SMILES	RAM inhibit	Yeast life ext	sdo1 growth	Yeast growth inh
CN1C(=O)NC(c2ccc(O)cc2)C(C(=O)c2cccs2)C1(O)C(F)(F)F (stereo not drawn)	1	34*	-0.1	-15
Cc1nn(C)c(C)c1/C=C1/SC(=S)NC1=O	4	-18	0.16	-40
COC(=O)c1cc(=O)n(CCc2ccccc2F)c(=Nc2ccc(F)c(Cl)c2)s1	10*	6	-0.31	-22
C/C(CCc1ccc2c(c1)OCO2)=N\N=C(/N)SC1CC(=O)N(c2ccc(Cl)cc2)C1=O (stereo not drawn)	4	6	-0.19	-41
CCOC(=O)Cc1csc(NC(=S)NC(=O)c2ccccc2Br)n1	8.6*	7	-1.5	-11
CC(C)N(Cc1nc(-c2ccccc2)no1)C(=O)COc1ccccc1	1	-12	0.33	-7
CCN(CCO)C(=O)C12CCC(C)(C(=O)C1)C2(C)C (stereo not drawn)	0	68*	0.37	-1
CCC(C)(C)n1nnnc1C(c1cc(OC)ccc1OC)N1CCN(Cc2ccccc2)CC1 (stereo not drawn)	0	.	.	.
O=c1cc(-c2ccncc2)oc2ccccc12	1	-11	0.84	46*
CCOC(=O)N1c2ccccc2Sc2ccccc21	2	.	.	.
CNc1nc(N)c(C(=O)C23CC4CC(CC(C4)C2)C3)s1	1	.	.	.
COC(=O)C1=C(C(=O)OC)C(c2ccccc2O)c2sc(=O)[nH]c2S1 (stereo not drawn)	1	45*	-0.62	-44
CCOC(=O)c1ccc(N/C=C\C(=O)c2cccc(OC)c2)cc1	10*	2	0.45	-23
CCN(CC(=O)NC(C)C)C(=O)[C@@H](NC(=O)c1ccco1)C(C)C	1	.	.	.
COc1ccc(C2CC(c3c(-c4ccccc4)c4cc(Cl)ccc4[nH]c3=O)=NN2C(=O)CCC(=O)O)cc1 (stereo not drawn)	9.1*	.	.	.
O=c1c2ccccc2nc2c3ccccc3c3nncn3n12	2	-13	-1.3	82*
CCOc1ccc(N/N=C(/C#N)C(N)=O)cc1	-1	-8	-1.4	97*
NS(=O)(=O)c1cccc(NC(=O)COC(=O)COc2ccc3ccccc3c2)c1	3	.	.	.
O=S(=O)(NCC(Nc1ccccc1)c1ccccc1)c1ccc(Cl)cc1 (stereo not drawn)	9.2*	0	-0.44	-13
Cc1ccnc(NS(=O)(=O)c2ccc(NC(=O)CSc3nc(-c4ccccc4)cc(=O)[nH]3)cc2)n1	8	.	.	.
COc1cc(/C=N/OCC(=O)NC2CCCCC2C)ccc1OCc1ccc(Cl)cc1 (stereo not drawn)	11*	-1	-0.47	-21
CCc1nnc(NC(=O)CSc2nnc(Cc3ccccc3)n2-c2ccccc2)s1	2	-4	0.2	-31
CCOc1ccccc1N=CC1=C(O)CC(c2ccccc2)CC1=O (stereo not drawn)	11*	.	.	.
CCN(Cc1ccccc1)C(c1ccc(C(F)(F)F)cc1)c1nnnn1C(C)(C)C (stereo not drawn)	11*	.	0.14	-24
O=C(NC(=S)NNC(=O)c1cccs1)c1ccco1	-1	29*	0.35	-16
SMILES	RAM inhibit	Yeast life ext	sdo1 growth	Yeast growth inh
CCOC1OC(=O)C(Cl)=C1Nc1ccc(C)cc1 (stereo not drawn)	0	.	.	.
Nc1cc2sc(-c3ccc(C(=O)O)cc3)nc2cc1Cl	4	-5	0.2	-20
CCc1nnc(NC(=O)C2CCCN2C(=O)Nc2ccccc2)s1 (stereo not drawn)	1	.	.	.
COC(=O)c1ccc(NC(=S)Nc2ccccc2)cc1	1	-4	0.59	-19
CCC(=O)N(Cc1ccco1)c1nc(-c2ccccc2)cs1	2	-12	-0.35	-4
CCOC(=O)c1sc(NC(=O)C(CC)Sc2nnc3c4ccccc4n(C(C)C)c3n2)nc1C (stereo not drawn)	8.6*	-3	0.03	-29
CCN1C(=O)/C(=C/N(C(C)=O)c2ccccc2)N(c2ccccc2)C1=S	1	35*	-1.5	-17
O=C(O)c1cccc(NC(CNS(=O)(=O)c2ccc(Cl)cc2)c2ccccc2)c1 (stereo not drawn)	3	.	.	.
COc1ccc(OCC(=O)Nc2sc3c(c2C(=O)NCC2CCCO2)CCC3)cc1 (stereo not drawn)	9.0*	3	-0.67	-12
O=C(O)c1ccc(NC(=S)Nc2ccccc2)cc1	4	37*	-0.21	17
COC(=O)C1CC(c2ccc(Cl)cc2)=NO1 (stereo not drawn)	-1	.	.	.
COc1ccc([C@H]2[C@H](C(=O)C(C)(C)C)N3N=Cc4ccccc4C3[C@]23N=C(c2ccccc2)OC3=O)cc1 (stereo partly drawn)	3	-7	-1.8	-36
COC(=O)c1cc(=O)n(-c2ccc(F)cc2)c(=Nc2ccc(F)cc2)s1	0	29*	-2	-32
COc1cccc(N2CCN(C(=O)c3nc4nc(C)cc(C)n4n3)CC2)c1	3	.	.	.
Cc1ccc(C(=O)c2cc([N+](=O)[O-])ccc2N2CCCCC2)cc1C	10.0*	-3	-0.61	-3
O=[N+]([O-])c1cc(C(F)(F)F)cc([N+](=O)[O-])c1NCc1cccnc1	2	-1	0.58	-20
CCCCCCCCCCCCCCCC[n+]1cccc2ccccc21	-2	-13	-0.99	100*
Cc1ccc(NS(=O)(=O)c2ccc3[nH]c(=O)sc3c2)cc1	2	.	.	.
COCCCNC(CC(=O)Nc1ccc(OC)cc1OC)C(=O)O (stereo not drawn)	3	101*	1.4	-22
CN(Cc1cccc(C(F)(F)F)c1)Cc1nc(-c2cnccn2)no1	-1	.	.	.
O=C(CCCOc1ccc(Cl)cc1Cl)NNC(=O)c1ccc(NC(=O)c2ccccc2)cc1	5	17	-0.25	-15
CCOC(=O)c1ccc(NC(=O)C(C)N2C(=O)c3ccccc3C2=O)cc1 (stereo not drawn)	2	27*	0.86	-54
CCOC(=O)/C(=C/c1ccc(Cl)cc1)NC(=O)c1ccco1	2	12	-0.04	-46
CCCCc1cc(=O)oc2cc(C)c(CN3CCCC3)c(O)c12	2	46	-0.3	-45
C/C(=N\NC(=O)CSc1nc(C)cc(C)n1)c1cccc([N+](=O)[O-])c1	4	2	0.48	-53
SMILES	RAM inhibit	Yeast life ext	sdo1 growth	Yeast growth inh
COc1ccc(S(=O)(=O)Oc2ccc3c(c2)O/C(=C\c2cccnc2)C3=O)cc1	1	-3	-2.3	-82
CCOc1ccc(S(=O)(=O)N(C)c2ccc(OCC(=O)NCc3ccco3)cc2)cc1	9.8*	-10	-1.1	-6
N#CCC(=O)Nc1ccc(C(=O)OCC(=O)Nc2ccccc2Sc2ccccc2)cc1	8.4*	.	.	.
COc1ccccc1N1CCN(C(=O)c2ccc(CSc3ccccc3)cc2)CC1	9.8*	7	0.52	-30
Cc1ccc(-c2c(=O)n(OCc3ccccn3)c3ccccc3[n+]2[O-])cc1	1	55	2	-22
CC(C(=O)OCC(=O)c1cccc([N+](=O)[O-])c1)N1C(=O)C2C3CCC(C3)C2C1=O (stereo not drawn)	3	2	0.31	2
CC(=O)N(C(C)=O)c1ncnc2c1c(-c1ccc(Cl)cc1)nn2C(C)(C)C	4	.	.	.
C=CCc1c(C)c(C#N)c2nc3ccccc3n2c1NCCN(C)C	2	-1	-1.9	57*
Cc1ccc(C(=O)N/C(=C\c2ccccc2)C(=O)OCc2ccccc2)cc1	9.5*	3	-0.81	-26
